Substitutions are numbered along the chain they refer to. Some results are limits rather than exact numbers.

In general, clearance refers to a measure of how efficiently the substance is removed, as volume per time. A word on the Tmax: it is the time at which the peak concentration occurs. For orientation: Cmax means the peak of the concentration-time curve. The term half-life denotes the time needed for the level to fall by half in the phase considered. The term AUC(0-t) denotes the area under the concentration-time curve up to a stated or last time point. As usually defined, the bioavailability is the share of a dose that reaches the circulation, judged against a reference dose that is usually intravenous.

The subject of data set [1] is T1, Nonstructural protein 5A (Hepatitis C virus), Q5L478 [Y93C].
T1 sequence (whole entry): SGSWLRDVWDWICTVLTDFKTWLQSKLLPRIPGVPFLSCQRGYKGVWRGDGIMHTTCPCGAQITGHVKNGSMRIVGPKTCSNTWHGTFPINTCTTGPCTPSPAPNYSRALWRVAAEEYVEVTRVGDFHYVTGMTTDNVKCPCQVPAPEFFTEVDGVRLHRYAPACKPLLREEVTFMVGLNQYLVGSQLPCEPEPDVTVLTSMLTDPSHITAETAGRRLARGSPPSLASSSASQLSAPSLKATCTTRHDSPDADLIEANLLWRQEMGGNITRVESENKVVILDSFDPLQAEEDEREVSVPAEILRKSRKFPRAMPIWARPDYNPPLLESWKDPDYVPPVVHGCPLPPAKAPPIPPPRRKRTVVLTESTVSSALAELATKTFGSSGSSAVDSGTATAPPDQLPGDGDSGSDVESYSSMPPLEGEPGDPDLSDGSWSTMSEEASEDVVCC
Put plainly: Inhibition of NS5A Y93C mutant in HuH7 cell infected HCV genotype 1a H77 assessed as decrease in viral replication after 4 days by luciferase reporter gene assay relative to wild type protein. The following applies: Hepatitis C virus (isolate H77). In short, it runs like this: (§1)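 Stable subgenomic luciferase replicons in Huh-7 cells: genotype 1a-H77 carrying NS5A substitutions M28T, Q30E, Q30R, Y93C, Y93H or Y93N, tested alongside the wild-type replicon. Cells are incubated 4 days with compound in DMEM with 5% FBS. Luciferase read-out, EC50 by 4-parameter logistic fit, and fold change versus wild type.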
A general note: Reporter assays use an easily measured gene product as a stand-in for the process of interest.

For data set [2], the system named is T2, Nonstructural protein 5A (Hepatitis C virus), Q5L478 [Y93N].
T2 sequence (whole entry): T1 sequence (whole entry) with C93N
Nature of the data set: Inhibition of NS5A Y93N mutant in HuH7 cell infected HCV genotype 1a H77 assessed as decrease in viral replication after 4 days by luciferase reporter gene assay relative to wild type protein. The following applies: Hepatitis C virus (isolate H77). An outline of the steps:
as §1

Data set [3] has as its system T3, Nonstructural protein 5A (Hepatitis C virus), Q5L478 [Y93H].
T3 sequence (whole entry): T1 sequence (whole entry) with C93H
Put plainly: Inhibition of NS5A Y93H mutant in HuH7 cell infected HCV genotype 1b Con1 assessed as decrease in viral replication after 4 days by luciferase reporter gene assay relative to wild type protein. The following applies: Hepatitis C virus (isolate Con1). In short, it runs like this: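 Stable subgenomic luciferase replicons in Huh-7 cells: genotype 1b-Con1 carrying NS5A Y93H or Y93N, tested alongside the wild-type replicon. Cells are incubated 4 days with compound in DMEM with 5% FBS. Luciferase read-out, EC50 from a 4-parameter logistic fit, expressed as fold change versus wild type.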

Data set [4] in a line: Plasma clearance in mouse at 3 mg/kg, iv by LC-MS method. The data set is classed as ADME, organism-based. In short, it runs like this:
(§2)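 Single dose, 3 mg/kg, in mouse or rat. IV vehicle: DMSO:Tween 80:PEG-400:D5W 2:5:20:73 (v/v). PO vehicle: Phosol 53 MCT:PEG-400:Poloxamer 124:Cremophor RH40 40:20:20:20 (w/w). Acetonitrile protein precipitation, then LC-MS/MS in negative-ion MRM against an internal standard; LOQ ~20 ng/mL.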

The nature of data set [5]: Tmax in mouse at 3 mg/kg, po by LC-MS method. The data set is classed as ADME, organism-based. To be noted: in vivo.
The nature of data set [6]: Cmax in mouse at 3 mg/kg, po by LC-MS method. The data set is classed as ADME, organism-based. More on the design: dose 3 mg/kg, route oral. To be noted: in vivo. In short, it runs like this:
as §2

The nature of data set [7]: Drug level in mouse at 3 mg/kg, po at 24 hrs by LC-MS method. Format: ADME, organism-based. The following applies: in vivo, read-out: Drug uptake. An outline of the steps: as §2
The nature of data set [8]: Half life in dog at 1 mg/kg, iv by LC-MS method. The data set is classed as ADME, organism-based, Canis lupus familiaris. The following applies: in vivo. An outline of the steps: (§3)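 Single dose in dog or monkey, 1 mg/kg IV or 2.5 mg/kg PO. Plasma drug measured by LC-MS after acetonitrile protein precipitation with an internal standard. Quantified by linear regression of parent/internal-standard peak-area ratio against spiked standards.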

Data set [9] in a line: Half life in monkey at 1 mg/kg, iv by LC-MS method. Format: ADME, organism-based, Macaca mulatta. To be noted: rhesus monkey, in vivo. In short, it runs like this:
as §3

A short description of data set [10]: Apparent volume of distribution in monkey at 1 mg/kg, iv by LC-MS method. Format: ADME, organism-based, Macaca mulatta. The following applies: rhesus monkey, in vivo, read-out: Vc. In short, it runs like this: as §3
Data set [11] in a line: Tmax in rat at 3 mg/kg, po by LC-MS method. The following applies: in vivo. The data set is classed as ADME, organism-based. In short, it runs like this:
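Single 3 mg/kg oral dose in rat, formulated in 40:20:20:20 (w/w) Phosol 53 MCT:PEG-400:Poloxamer 124:Cremophor RH40. Heparinized plasma drawn at 0.25, 0.5, 1, 2, 4, 6, 9, 12 and 24 h. Acetonitrile protein precipitation, then LC-MS in negative-ion MRM mode. Levels read from peak-area ratio to internal standard against spiked standards by linear regression; LOQ ~20 ng/mL.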

The nature of data set [12]: Half life in dog at 2.5 mg/kg, po by LC-MS method. To be noted: in vivo. Format: ADME, organism-based, Canis lupus familiaris. An outline of the steps:
as §3

A short description of data set [13]: Drug level in dog at 2.5 mg/kg, po at 24 hrs by LC-MS method. Format: ADME, organism-based, Canis lupus familiaris. To be noted: in vivo, read-out: Drug uptake. An outline of the steps:
as §3

The nature of data set [14]: AUClast in dog at 2.5 mg/kg, po by LC-MS method. Format: ADME, organism-based, Canis lupus familiaris. More on the design: dose 2.5 mg/kg, route oral, time 0 - last. To be noted: in vivo. An outline of the steps: as §3
A short description of data set [15]: Oral bioavailability in dog at 2.5 mg/kg by LC-MS method. Format: ADME, organism-based, Canis lupus familiaris. To be noted: in vivo. An outline of the steps:
as §3

Data set [16] in a line: Cmax in monkey at 2.5 mg/kg, po by LC-MS method. The data set is classed as ADME, organism-based, Macaca mulatta. More on the design: dose 2.5 mg/kg, route oral. To be noted: rhesus monkey, in vivo. An outline of the steps:
as §3

Data set [17] in a line: AUClast in monkey at 2.5 mg/kg, po by LC-MS method. The data set is classed as ADME, organism-based, Macaca mulatta. On the set-up: dose 2.5 mg/kg, time 0 - last, route oral. The following applies: rhesus monkey, in vivo. In short, it runs like this:
as §3

A short description of data set [18]: Oral bioavailability in monkey at 2.5 mg/kg by LC-MS method. The data set is classed as ADME, organism-based, Macaca mulatta. To be noted: rhesus monkey, in vivo. An outline of the steps: as §3

`COC(=O)N[C@H](C(=O)N1CCC[C@H]1c1nc2cc([C@H]3CC[C@H](c4cc5nc([C@@H]6CCCN6C(=O)[C@@H](NC(=O)OC)[C@@H](C)OC)[nH]c5cc4F)N3c3cc(F)c(N4CCC(c5ccc(F)cc5)CC4)c(F)c3)c(F)cc2[nH]1)[C@@H](C)OC` [PIBRENTASVIR]: the fold change (FC) came to 1.7 in [1], 6.7 in [2] and 0.6 in [3]. The same compound came in with a clearance in data set [4] of under 3 mL/h/kg. The Tmax was found to be 11 h in data set [5] and 5.3 h in [11]. The peak concentration (Cmax) in [6] amounted to 1140 nM; in [16] it was 260 nM. Moreover, the concentration at 24 h amounted to 467 nM in data set [7] and 82 nM in data set [13]. In addition, the results for the half-life in data set [8], in data set [9] and in data set [12] were 7.1 h, 8.3 h and 8.3 h, respectively. In addition, in [10], the Vd was 0.07 L/kg. Also, the AUC(0-t) is 5990 ng·h/mL in data set [14] and 2250 ng·h/mL in [17]. In addition, the results for the bioavailability in [15] and in data set [18] were 29.8% and 14.1%, respectively.
